An excerpt weighted towards active compounds, which were near 1.9% of everything screened.
UHRF1 binding: UHRF1 methyl-DNA binding inhibition | UHRF1 binding to methylated oligo, TR-FRET | inhibition, % at 4.4 µM | hit rate 0.75% among 370,000; in the data active means inhibition above about 21%;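 further: UHRF1 SRA domain binding a hemimethylated CpG hairpin DNA probe; 0% = median of test compound wells and 100% = reference inhibitor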
Target sequence (Q96T88 whole entry, looked up, the tested form may be a part): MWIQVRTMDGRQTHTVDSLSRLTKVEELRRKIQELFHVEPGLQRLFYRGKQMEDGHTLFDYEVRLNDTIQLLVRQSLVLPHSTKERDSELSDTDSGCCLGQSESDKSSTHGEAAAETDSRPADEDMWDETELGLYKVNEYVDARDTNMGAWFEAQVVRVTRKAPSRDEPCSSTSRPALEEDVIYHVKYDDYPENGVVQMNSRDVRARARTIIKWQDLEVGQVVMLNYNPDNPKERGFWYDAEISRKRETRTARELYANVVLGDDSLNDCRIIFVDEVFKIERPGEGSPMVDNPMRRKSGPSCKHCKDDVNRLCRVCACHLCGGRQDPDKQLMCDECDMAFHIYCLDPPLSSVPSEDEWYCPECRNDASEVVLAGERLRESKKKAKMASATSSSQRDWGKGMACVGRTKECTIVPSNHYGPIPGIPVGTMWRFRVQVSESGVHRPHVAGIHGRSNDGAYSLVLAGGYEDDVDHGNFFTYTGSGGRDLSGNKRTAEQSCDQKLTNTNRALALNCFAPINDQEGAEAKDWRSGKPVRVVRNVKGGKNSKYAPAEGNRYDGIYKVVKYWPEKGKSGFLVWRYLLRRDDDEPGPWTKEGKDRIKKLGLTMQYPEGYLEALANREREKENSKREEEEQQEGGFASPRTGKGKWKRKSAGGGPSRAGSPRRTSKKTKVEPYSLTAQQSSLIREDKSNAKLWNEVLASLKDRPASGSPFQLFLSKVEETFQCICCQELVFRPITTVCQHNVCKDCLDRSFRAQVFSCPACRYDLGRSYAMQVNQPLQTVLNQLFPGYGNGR
TDP2 absorb: TDP2 (human) inhibition, absorbance primary screen | O95551 | recombinant TDP2, T5PNP hydrolysis, p-nitrophenol absorbance 415 nm | inhibition, % at 12.8 µM | hit rate 0.34% among 370,000 | AID 720702;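 active means inhibition above the mean of all tested compounds plus 3 SD, set per campaign, cut at about 25% in these data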;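 further: 0% = DMSO with enzyme and 100% = buffer with substrate but no TDP2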
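Test system: human TDP2 enzyme; Input: 120 nM TDP2 per well; Buffer or medium: Mg2+-containing Tris-HCl buffer, pH 7.5; Reagent: 5 mM T5PNP; Dosing: 12.8 µM single point, 1% DMSO; Incubation: reaction 2 h, 37 °C; Detection: p-Nitrophenol epi absorbance; Read-out: % inhibition relative to enzyme-containing and enzyme-free wells; Replicates: single well per compound.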
LEDGF integ inh: blocks HIV-1 LEDGF/p75-dependent DNA integration; TR-FRET IN-LEDGF/p75 DNA integration, Eu/Cy5; inhibition, % at 3.7 µM; hit rate 0.64% among 370,000; AID 743269;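 active means inhibition above the screen-wide mean plus 3 SD, cut at about 13% in these data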;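 further: signal is the Cy5 over europium emission ratio at 671 and 618 nm; 0% = plate median of compound wells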
Rin1 Abl inh: blocks binding of human Rin1 to Abl. P00519+Q13671. TR-FRET Rin1/Abl binding, biochemical. inhibition, % at 7.35 µM. hit rate 0.4% among 360,000. AID 588664; in the data active means inhibition above about 5%, passing the limit was not always enough
MBD2 inh: blocks human MBD2 binding to methylated DNA | TR-FRET, MBD2 binding to methylated oligonucleotide | AID 686964 | inhibition, % at 4.4 µM | hit rate 0.31% among 370,000; in the data active means inhibition above about 13%
Starred values were filed as active, the others as inactive; x = not tested or not shown; ! = a repeat was not active.

SMILES	UHRF1 binding	TDP2 absorb	LEDGF integ inh	Rin1 Abl inh	MBD2 inh
COc1ccc(CN[C@@H]2CC[C@@]34CCCN3C(=O)CCC[C@H]4C2)cc1	4	-7	2	x	0
N/C(=N\OC(=O)c1cc([N+](=O)[O-])ccc1Cl)c1ccccn1	46*	7	-1	0	-6
Cn1cc(S(=O)(=O)Oc2ccccc2)c(=O)n(C)c1=O	28*	1	-6	-4	4
O=C1CC(c2ccccc2)CC(O)=C1C=NC1CCCC1 (configuration not stated)	48*	-1	-7	5	1
CC(C)N1CCCCC(NC(=O)c2ccc(Cl)cc2Cl)C1=O (configuration not stated)	2	-2	0	x	7
CCn1c(NC(=O)C(C)C)c(-c2ccccc2)c(=O)c2ccccc21	47*	9	-6	0	5
O=C(Nc1ccc2c(c1)OCCO2)c1ccc2ccccc2n1	22*	-4	-2	3	-6
COc1ccc(N2Cc3ccccc3/C2=N\C(=O)Nc2ccccc2)cc1	22*	-9	3	-4	2
CC1CCN(CCCNC(=O)C2CC(=O)N(C3CCCCCC3)C2)CC1 (configuration not stated)	0	6	0	-3	7
OC(CNCc1ccccc1)Cn1ccc2ccccc21 (configuration not stated)	27*	-3	-1	3	-1
CCCc1nnc(NC(=O)CCC(=O)NC2CCCC2)s1	23*	10	0	-2	4
O=C(NC(Cc1ccccc1)C(=O)O)/C(=C\c1ccc(Cl)cc1)NC(=O)c1ccccc1 (configuration not stated)	28*	-5	-3	2	-2
O=C(NCCCc1ccccc1)O[C@@H]1CC[C@@]23CCCN2C(=O)CCC[C@H]3C1	5	-5	1	x	-3
C[C@H](CO)N1C[C@H](C)[C@@H](CN(C)C(=O)Nc2ccccc2)Oc2ncc(C#CC3CCCCC3)cc2C1=O	22*	1	1	-1	5
CN[C@H]1C[C@H]2c3[nH]c4cccc(-c5ccccc5)c4c3CCN2C[C@H]1[C@H](C)O	-3	-4	4	x	-1
Cc1cccc(NC(=O)CN2C(=O)S/C(=C\c3ccc(-c4cccc(C(=O)O)c4C)o3)C2=O)c1	4	0	-5	x	1
C[N+]1(C)[C@H]2CC[C@H]1CC(OC(=O)C(O)c1ccccc1)C2 (some centres not stated)	1	0	-1	x	2
COCCNC(=O)C1CCC(=O)N(c2ccc(OC)cc2)C1c1ccc(OC)c(OC)c1 (configuration not stated)	23*	15	5	1	8
COc1ccc(C(CNC(=O)CSc2ccccc2C)N(C)C)cc1 (configuration not stated)	-1	9	-1	0	-2
O=C(NCc1cccnc1)c1cccs1	22*	7	4	0	8
CCOC(=O)c1cccc(NC(=O)CN(C)S(=O)(=O)c2ccc(C)c(C)c2)c1	3	-7	2	x	2
CCOc1ccc(Cl)cc1-c1cc(C(=O)NC2CCCCC2)[nH]n1	79*	5	-2	-3	-1
Cc1ccccc1C(=O)Nc1ccc(O)cc1C(=O)O	1	11	-1	0	2
CCCCn1c(N)c(N(CCOC)C(=O)c2ccc(N(C)S(=O)(=O)c3ccc(C)cc3)cc2)c(=O)[nH]c1=O	1	-2	-1	3	-1
COc1ccc(/C=N/NC(=O)c2ccccc2O)cc1Cn1cc([N+](=O)[O-])cn1	0	13	-3	-1	3
SMILES	UHRF1 binding	TDP2 absorb	LEDGF integ inh	Rin1 Abl inh	MBD2 inh
COC(=O)CN1C(=O)[C@@H]2[C@H](C1=O)[C@@H]1CC(C(=O)OC)=C[C@@H](C(=O)OC)[C@@H]3C1=C(C(=O)[C@]3(C)NC(=O)c1ccccc1)[C@@H]2C	2	-10	0	1	2
COc1ccc(NC(=O)c2ccc(NC(=O)CN(C)CC(=O)Nc3c(C)cccc3C)cc2)cc1	22*	1	1	-2	0
COc1cc2c(cc1OC)C(SC)=NC1(CCCC1)C2	27*	-7	-3	4	10
COc1cccc(N2CC(NC(=O)c3cccc4ccccc34)CC2=O)c1 (configuration not stated)	34*	10	-2	-3	-4
O=C(NCCN1CCCCC1)Nc1ccccc1F	-1	18	-2	2	-2
CN1CCCCC(NC(=O)CCl)C1=O (configuration not stated)	0	4	-1	x	-2
CN1C=C/C(=C\c2cc[n+](C)c3ccccc23)c2ccccc21	27*	28*	2	-4	10
C=CCN1[C@@H](CC(C)C)COc2cccc(N3CCSCC3)c2S1(=O)=O	2	7	-1	x	-1
